Measured values taken from ChEMBL document CHEMBL4342473, “Lead Optimization of Benzoxazolone Carboxamides as Orally Bioavailable and CNS Penetrant Acid Ceramidase Inhibitors” (J Med Chem, 2020).
Calls of active or inactive are those of the source. No cut-off for these calls is given here.

Columns and labels:
[1] = test system: Mus musculus; experiment: Neuroprotective activity in ip dosed C57BL/6J/129SvEV mouse model of Gaucher's disease assessed as reduction in GluSph (d18:1) level in brain administered once daily for 14 days measured 1 hr post-last dose by MS analysis; format: functional, organism-based
How it was run: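 4L;C* mice (neuropathic Gaucher model) given 30 or 90 mg kg–1 i.p. once daily for 14 days from postnatal day 5; killed 1 h after last dose; brain GluSph (d18:1) measured; N = 4–8 per group, mixed sexes.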

[2] = Unbound plasma concentration in C57BL/6J/129SvEV mouse model of Gaucher's disease at 30 mg/kg, ip administered once daily for 14 days measured 1 hr post last dose; format: ADME, organism-based; settings: in vivo
How it was run: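 4L;C* mice dosed i.p. once daily for 14 days, killed 1 h after last dose (day 14); plasma and brain drug levels measured; unbound concentrations from plasma and brain unbound fractions (mean of two technical replicates); N = 4–8, mixed sexes.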

[3] = Ratio of unbound drug level in brain of twitcher mouse model of Krabbe's disease at 30 mg/kg,ip administered once daily for 20 days measured 1 hr post-last dose to EC50 for inhibition of acid ceramidase in Krabbe's disease patient-derived primary fibroblasts; format: organism-based; settings: in vivo
How it was run: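 Twitcher mice (3 males + 3 females per group) got 30 or 90 mg kg–1 i.p. once daily for 20 days from postnatal day 10 and were sacrificed 1 h after the day-20 dose. Plasma and brain levels were measured, and unbound brain level came from brain fraction unbound (two technical replicates). The EC50 was from Krabbe patient primary fibroblasts exposed 2 h to a concentration series (two independent experiments, duplicates).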

[4] = Unbound drug level in brain of twitcher mouse model of Krabbe's disease at 90 mg/kg,ip administered once daily for 20 days measured 1 hr post-last dose; format: ADME, organism-based; settings: in vivo
How it was run: (§1)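 Twitcher mice dosed i.p. once daily for 20 days, sacrificed 1 h after last dose (day 20); drug measured in plasma and brain; unbound levels from unbound fractions (mean of two technical replicates); N = 3 males + 3 females per group.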

[5] = Unbound drug level in brain of twitcher mouse model of Krabbe's disease at 30 mg/kg,ip administered once daily for 20 days measured 1 hr post-last dose; format: ADME, organism-based; settings: in vivo; how it was run: as §1
[6] = target: T1, Acid ceramidase (Homo sapiens) (UniProt Q13510); experiment: Inhibition of acid ceramidase in human SH-SY5Y cells assessed as decrease in sphingosine level measured after 3 hrs by LC/MS analysis; format: cell-based
T1 sequence (whole entry): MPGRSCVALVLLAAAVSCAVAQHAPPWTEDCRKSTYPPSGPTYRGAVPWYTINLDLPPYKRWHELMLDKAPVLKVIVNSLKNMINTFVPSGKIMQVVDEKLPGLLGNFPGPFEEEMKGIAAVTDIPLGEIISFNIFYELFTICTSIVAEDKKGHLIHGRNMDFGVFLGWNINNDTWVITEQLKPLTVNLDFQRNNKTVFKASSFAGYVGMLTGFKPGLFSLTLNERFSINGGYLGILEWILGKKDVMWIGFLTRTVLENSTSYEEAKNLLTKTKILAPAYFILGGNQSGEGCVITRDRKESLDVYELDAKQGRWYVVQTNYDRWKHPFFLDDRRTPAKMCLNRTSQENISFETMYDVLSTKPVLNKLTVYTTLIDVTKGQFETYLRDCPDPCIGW
How it was run: (§2)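 SH-SY5Y neuroblastoma cells exposed 3 h to 1, 2.5, 5 and 10 μM; AC activity by LC/MS-based assay; ceramide species, sphingosine, SM and HexCer (d18:1/16:0) quantified by LC/MS; means ± S.E.M. of at least six determinations, experiment repeated twice.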

[7] = target: T1, Acid ceramidase (Homo sapiens); experiment: Inhibition of acid ceramidase in human SH-SY5Y cells assessed as increase in intracellular accumulation of Cer (d18:0/16:0) measured after 3 hrs by LC/MS analysis; format: cell-based; how it was run: as §2
[8] = target: T1, Acid ceramidase (Homo sapiens); experiment: Inhibition of acid ceramidase in human SH-SY5Y cells assessed as change in intracellular accumulation of HexCer (d18:1/16:0) at 10 uM measured up to 6 hrs by LC/MS analysis; format: cell-based
How it was run: (§3)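 Human neuroblastoma SH-SY5Y cells incubated with compound at 10 μM for 30 min, 1 h, 3 h and 6 h; AC activity by LC/MS-based activity assay; Cer (d18:0/16:0), Cer (d18:1/16:0), sphingosine, SM (d18:1/16:0) and HexCer (d18:1/16:0) quantified by LC/MS.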

[9] = target: T1, Acid ceramidase (Homo sapiens); experiment: Inhibition of acid ceramidase in human SH-SY5Y cells at 10 uM using N-lauroyl ceramide as substrate by LC/MS analysis; format: cell-based; settings: TDE = time-dependent effect; how it was run: as §3
[10] = target: T2, Lysosomal acid glucosylceramidase (Homo sapiens) (UniProt P04062); experiment: Inhibition of human full length GCase at 1 to 10 uM using 4-MUG as fluorogenic substrate incubated for 15 mins by fluorescence based assay
T2 sequence (whole entry): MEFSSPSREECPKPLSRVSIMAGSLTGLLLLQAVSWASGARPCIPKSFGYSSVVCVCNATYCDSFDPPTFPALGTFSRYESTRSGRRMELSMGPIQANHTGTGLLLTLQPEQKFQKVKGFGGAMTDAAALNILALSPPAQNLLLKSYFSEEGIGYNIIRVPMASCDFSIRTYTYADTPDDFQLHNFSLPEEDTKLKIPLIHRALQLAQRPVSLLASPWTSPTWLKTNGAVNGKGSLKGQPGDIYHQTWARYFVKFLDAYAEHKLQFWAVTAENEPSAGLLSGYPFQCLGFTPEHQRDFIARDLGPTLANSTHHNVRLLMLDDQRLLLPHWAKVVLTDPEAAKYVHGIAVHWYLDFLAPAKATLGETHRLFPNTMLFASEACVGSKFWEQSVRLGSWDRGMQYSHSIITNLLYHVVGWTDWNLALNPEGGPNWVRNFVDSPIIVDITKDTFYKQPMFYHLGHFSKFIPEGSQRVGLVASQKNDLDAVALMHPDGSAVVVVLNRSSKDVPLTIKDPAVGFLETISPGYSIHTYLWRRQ

[11] = target: T1, Acid ceramidase (Homo sapiens); experiment: Inhibition of acid ceramidase in human SH-SY5Y cells assessed as increase in intracellular accumulation of Cer (d18:1/16:0) at 10 uM measured up to 6 hrs by LC/MS analysis; format: cell-based; how it was run: as §3
[12] = target: T1, Acid ceramidase (Homo sapiens); experiment: Inhibition of acid ceramidase in human SH-SY5Y cells assessed as change in intracellular accumulation of SM (d18:1/16:0) at 10 uM measured up to 6 hrs by LC/MS analysis; format: cell-based; how it was run: as §3
[13] = Ratio of unbound drug level in brain of C57BL/6J/129SvEV mouse model of Gaucher's disease at 30 mg/kg, ip administered once daily for 14 days measured 1 hr post-last dose to EC50 for inhibition of acid ceramidase in Krabbe's disease patient-derived primary fibroblasts; format: organism-based; settings: in vivo
How it was run: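 Gaucher-model 4L;C* mice (N = 4–8, mixed sexes) got 30 or 90 mg kg–1 i.p. once daily for 14 days from postnatal day 5 and were sacrificed 1 h after the day-14 dose. Compound levels were measured in plasma and brain, and unbound brain level came from brain fraction unbound (two technical replicates). The reference EC50 was from Krabbe patient primary fibroblasts incubated 2 h across concentrations (two independent experiments, duplicates).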

**Q.** For `CC(C)CNC(=O)n1c(=O)oc2cc(C3CCN(C)CC3)ccc21`, which Activity [1] is on record?
**A.** The Activity was “Dose-dependent effect”.

**Q.** What about the “Cp(f)” value [2] of the same compound?
**A.** The value was 420 nM.

**Q.** And the Ratio [3]?
**A.** Its Ratio is 2.

**Q.** What about the “Drug uptake(free)” value [4] of the same compound?
**A.** The value was 2.15 µM.

**Q.** What about the “Drug uptake(free)” value [5] of the same compound?
**A.** The value was 0.8 µM.

**Q.** And the inhibition [6]?
**A.** Its inhibition is “Dose-dependent effect”.

**Q.** What about the inhibition [7] of the same compound?
**A.** Its inhibition is “Dose-dependent effect”.

**Q.** And the inhibition [8]?
**A.** The inhibition was “inactive”.

**Q.** What about the inhibition [9] of the same compound?
**A.** The inhibition was “Tde”.

**Q.** What about the inhibition [10] of the same compound?
**A.** The inhibition was “inactive”.

**Q.** What about the inhibition [11] of the same compound?
**A.** The inhibition was “Active”.

**Q.** What about the inhibition [12] of the same compound?
**A.** The inhibition was “inactive”.

**Q.** What about the Ratio [13] of the same compound?
**A.** Its Ratio is 1.9.
